Most compounds without a hit are left out; they make up all but 2.8% or so of the library.
NPY2 pot ag – potentiators or agonists of human neuropeptide Y receptor Y2; P49146; activation, % at 3.6 µM; hit rate 0.45% among 220,000; cells expressing NPY-Y2, potentiator/agonist read-out; in the data active = activation above about 27%;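 also: cells stimulated with NPY near EC25 plus isoproterenol at EC100; 0% = vehicle plus submaximal agonist and 100% = vehicle plus saturating agonist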
PGE2 EP2 inh – EP2 receptor (human) inhibition; C6 glioma cells expressing human EP2, cAMP TR-FRET; cells stimulated with saturating PGE2; hit rate 0.52% among 260,000; inhibition, % at 25 µM; AID 1422; P43116;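 active = percent inhibition above 40 after rounding to a whole number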;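 also: rat C6 glioma host cells with rolipram phosphodiesterase inhibitor present; the protocol text gives 20 µM as final concentration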
Target sequence (P43116 whole entry, looked up): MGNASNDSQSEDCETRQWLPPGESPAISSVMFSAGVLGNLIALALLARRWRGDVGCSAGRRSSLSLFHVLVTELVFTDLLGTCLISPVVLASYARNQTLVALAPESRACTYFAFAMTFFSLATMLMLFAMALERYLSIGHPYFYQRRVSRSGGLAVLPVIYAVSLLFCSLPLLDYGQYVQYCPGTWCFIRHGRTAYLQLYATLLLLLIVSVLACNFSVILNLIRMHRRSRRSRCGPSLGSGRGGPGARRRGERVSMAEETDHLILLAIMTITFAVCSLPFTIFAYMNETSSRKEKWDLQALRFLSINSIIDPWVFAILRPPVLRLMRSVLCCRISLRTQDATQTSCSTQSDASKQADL
NPY Y2 blocker – antagonists of human neuropeptide Y receptor Y2. AID 793. P49146. inhibition, % at 2.7 µM. NPY-Y2 expressing cells, antagonist mode. hit rate 0.99% among 140,000; in the data active = inhibition above about 17%;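 also: 0% = vehicle with agonist challenge and 100% = reference antagonist with challenge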
NPY-Y1 antag – antagonists of human neuropeptide Y receptor Y1; P25929; hit rate 1% among 200,000; inhibition, % at 3.6 µM; HEK293-CNG Y1 cells, membrane potential fluorescence; NPY at EC95, then isoproterenol;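 active = inhibition above the campaign mean inhibition of all tested compounds plus 3 SD, cut at about 20% in these data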;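 also: 0% = DMSO wells given NPY plus isoproterenol and 100% = isoproterenol alone without NPY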
Target sequence (P25929 whole entry, looked up): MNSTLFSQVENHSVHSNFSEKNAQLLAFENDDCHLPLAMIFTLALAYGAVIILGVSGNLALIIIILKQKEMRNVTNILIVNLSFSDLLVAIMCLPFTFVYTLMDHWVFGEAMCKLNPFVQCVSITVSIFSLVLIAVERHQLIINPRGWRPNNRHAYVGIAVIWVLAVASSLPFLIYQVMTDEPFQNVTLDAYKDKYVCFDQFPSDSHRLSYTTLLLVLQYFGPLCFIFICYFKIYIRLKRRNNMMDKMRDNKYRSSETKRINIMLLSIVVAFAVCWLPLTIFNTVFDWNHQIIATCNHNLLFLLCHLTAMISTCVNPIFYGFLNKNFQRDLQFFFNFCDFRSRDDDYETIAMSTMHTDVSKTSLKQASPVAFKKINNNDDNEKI
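Assay system: HEK293 Y1/CNG channel cell line; Doses: single compound dose of 3.6 µM, 0.4% DMSO; Timing: dye 3 h, compound 60 min room temperature, stimulation 45 min; Technique: Membrane-potential fluorescent dye readout; Measure: % inhibition of NPY effect.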
EP2 modulator – modulators of human EP2 prostaglandin E2 receptor; P43116; EP2-expressing cells, cAMP HTRF FRET, PGE2 co-stimulation; induction, % at 25 µM; hit rate 0.83% among 260,000;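 active = compounds whose cAMP rise, as percent of the full-agonist control response, exceeds 60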;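 also: rat C6 glioma line stably carrying human EP2 under a CMV promoter; the protocol text gives 20 µM as final concentration; 100% = response of wells given 1 µM PGE2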
NPY-Y1 PAM-ag – human NPY-Y1 potentiation or agonism, primary screen; hit rate 0.37% among 220,000; AID 1304; NPY-Y1 expressing cells, potentiator/agonist activation; activation, % at 3.6 µM; P25929; in the data active = activation above about 33%, passing the limit was not always enough;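 also: cells stimulated with NPY at EC10 then isoproterenol at EC100; 0% = low agonist plus stimulus and 100% = saturating agonist plus stimulus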
EP2 cAMP induct – EP2 receptor cAMP induction, counter-screens negative | shares compounds with EP2 modulator | C6 glioma EP2 cells, cAMP HTRF induction; plus low (about EC15) PGE2 agonist | calls only at 20 µM (by protocol) | hit rate 47% among 1,300 | AID 1080;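 active = cAMP induction above 50% in the main assay while under 30% in all four parallel counter assays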;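 also: rat C6 glioma cells stably expressing human EP2 receptor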
An asterisk follows results filed as active; i = inactive; . = not tested or not shown; + = active, no number.

SMILES	NPY2 pot ag	PGE2 EP2 inh	NPY Y2 blocker	NPY-Y1 antag	EP2 modulator	NPY-Y1 PAM-ag	EP2 cAMP induct
O=C(CSc1nc(Cc2ccccc2)nc2ccccc12)c1ccc2c(c1)OCCO2	-11.5	4.8	7.2	9.8	66.2*	-12.3	+
COc1cccc2[nH]c3c(N4CCC(C(N)=O)CC4)ncnc3c12	18.8	22.3	-1.0	1.4	33.5	-1.1	.
CCOC(=O)c1c(C2COc3ccccc3O2)csc1N (stereo not drawn)	3.6	8.3	3.2	-1.6	70.2*	13.3	+
CCSc1nnc(-c2ccc(Cl)cc2)c2ccccc12	-7.0	3.2	4.5	1.1	65.5*	0.0	i
Cc1nnc(SCC(=O)NC(=O)Nc2ccc3c(c2)OCCO3)s1	-0.9	7.8	.	1.4	-22.6	2.0	.
COc1c(C)cccc1CN1CC(CN2CCOCC2)c2ccccc21 (stereo not drawn)	.	9.6	.	.	-27.1	.	.
O=C(Cn1nc(-c2nccc3ccccc23)oc1=O)N1CCCCCC1	.	10.4	.	.	-42.9	.	.
CCOC1CC(C2C(C#N)=C(N)Oc3cc(C)oc(=O)c32)=CC=C1OC(C)C (stereo not drawn)	.	11.8	.	.	4.2	.	.
COc1ccc(-c2nc3n(c2NC(C)(C)C)CCNC3)cc1OC	.	7.9	.	.	-81.4	.	.
Cn1nc(C(F)(F)F)c(/C=N/OC(=O)c2ccccc2)c1Sc1ccc(Cl)cc1	-4.6	13.9	2.9	9.7	69.6*	-5.5	i
Cc1cc([N+](=O)[O-])c(C)c(Br)c1C	.	15.1	.	.	52.2	.	i
N#CCCSc1nc(N2CCOCC2)c2c(c1C#N)CCCC2	-8.4	8.2	6.7	6.9	26.6	-33.8	.
COC(=O)C(C)Sc1ncnc2c1nnn2-c1ccc(F)cc1 (stereo not drawn)	-6.3	-1.6	3.3	-1.6	56.4	-29.8	i
Cn1c(=O)c2c(ncn2CCSS(=O)(=O)O)n(C)c1=O	.	6.3	.	.	60.8*	.	i
CCCc1cc(-c2nc(N)ncc2-c2ccc3c(c2)OCCCO3)c(O)cc1OC	-3.5	9.0	5.3	4.3	87.8*	-59.2	+
COc1ccc(-c2nc(N)n[nH]2)cc1	-7.4	13.6	0.7	0.1	0.4	11.2	.
CC1=CC(C)(C)N(C(=O)c2ccccc2)c2ccc(C)cc21	6.7	.	10.7	16.3	11.9	4.4	.
CC(C)CCn1c(Cl)nc2c1c(=O)n(C)c(=O)n2C	8.3	8.1	3.2	-3.1	26.0	-4.3	.
Cc1nc(NC(C)c2ccccc2)c2c3c(sc2n1)CCC3 (stereo not drawn)	-20.2	7.4	17.2*	38.3*	70.9*	-66.3	i
COc1ccccc1N1C(=O)C2CC(C)=C(C)CC2C1=O (stereo not drawn)	-2.4	16.1	0.9	4.4	9.9	0.9	.
COCCn1nnnc1C(c1cc2cc(C)c(C)cc2[nH]c1=O)N1CCN(c2ccc(F)cc2)CC1 (stereo not drawn)	.	3.2	.	.	-3.9	.	.
Cc1cccc(N2CCN(CC(O)COc3ccccc3Cl)CC2)c1 (stereo not drawn)	-21.1	5.2	.	.	-13.7	35.1	.
C=C(C)Cn1c(C)cc(C)c(S(=O)(=O)c2cccc(C)c2)c1=O	0.5	5.6	.	3.0	90.0*	1.0	+
Cc1ccc(F)c(NC(=O)CSc2nc(-c3cccs3)cc(C(F)(F)F)n2)c1	.	12.2	.	.	-30.2	.	.
CCc1ccccc1NC(=S)N(Cc1ccco1)C(C)c1cccs1 (stereo not drawn)	-6.7	4.3	.	-0.8	60.5	-22.6	i
SMILES	NPY2 pot ag	PGE2 EP2 inh	NPY Y2 blocker	NPY-Y1 antag	EP2 modulator	NPY-Y1 PAM-ag	EP2 cAMP induct
Cc1ccc(N(Cc2ccccc2)Cc2ccccc2)cc1	.	9.9	.	.	51.5	.	i
CC(C)n1c2ccccc2c2nnc(SCC(=O)Nc3ccccc3C(=O)O)nc21	-2.5	11.7	.	2.1	72.7*	1.6	i
COc1ccc(C2=NN(C(=O)c3cccs3)C(c3ccccc3O)C2)cc1 (stereo not drawn)	-22.8	6.7	.	-3.5	71.0*	-14.4	+
CCN(CC)c1ccc2cc(-c3nnc(-c4ccccc4O)o3)c(=O)oc2c1	.	14.9	.	.	-61.9	.	.
O=C1NC(=S)S/C1=C/c1cc(Br)c2c(c1)OCO2	.	16.2	.	.	17.8	.	.
Cc1cccc(C)c1NC(=O)CSc1nnc(Cn2nnc(-c3ccccc3)n2)n1-c1ccccc1	-13.7	2.9	1.3	-4.9	73.8*	0.2	i
CCOC(=O)c1c(N)sc(-c2ccccc2)c1C	7.8	8.1	2.0	1.9	72.7*	-1.5	i
O=C(Nc1ccccc1-c1ccccc1)C1CCN(S(=O)(=O)c2ccc3c(c2)OCCO3)CC1	.	11.6	.	.	-49.1	.	.
COc1cccc(NC(=O)N2CCCC2C(=O)Nc2ccc(OC)c(OC)c2)c1 (stereo not drawn)	.	9.3	.	.	-48.3	.	.
CC1=C(C(=O)Nc2ccccc2C)C(c2cccs2)C2=C(CC(C)(C)CC2=O)N1 (stereo not drawn)	.	8.1	.	.	5.9	.	.
Cc1noc2ncnc(Sc3c(Cl)cccc3Cl)c12	-6.3	22.9	0.0	5.4	66.1*	-23.9	i
Cc1cc(C)n(-c2nnc(C)n2/N=C/c2ccccc2F)n1	5.1	3.8	3.8	6.4	23.4	4.6	.
O=S(=O)(NCC1CC2CCC1C2)c1ccc2c(c1)OCCO2 (stereo not drawn)	.	9.5	.	.	-101.5	.	.
CN(Cc1cccs1)c1ncnc2sccc12	10.6	12.2	4.1	-6.3	-22.1	12.7	.
CCCc1nc(SC2CCCC2)c2c(=O)n(C)c(=O)n(C)c2n1	.	7.4	.	.	79.4*	.	+
CC1CN(c2nc3c(c(=O)[nH]2)CCN(CC2=Cc4ccccc4OC2)C3)CC(C)O1 (stereo not drawn)	.	.	.	.	-24.6	.	.
COc1ccc(-n2c(-c3cccc(OC)c3)nc(=S)c3c2CCCC3)cc1	-15.6	17.8	4.0	0.7	77.0*	12.0	i
Cc1cccc(C)c1NC(=O)CSc1nc(COc2ccccc2)nc2ccccc12	-8.1	36.6	3.6	1.2	68.8*	-3.0	i
C=CCn1c(SCC(=O)N2CCc3ccccc32)nc2sc(C)c(C)c2c1=O	.	11.8	.	.	-70.1	.	.
Cc1c(C(=O)Nc2cccc3cccnc23)oc2ccccc12	6.0	7.8	0.7	5.0	65.0*	-4.4	+
CCOC(=O)c1cnc2ccc(OCC)cc2c1N(C)Cc1ccccc1	-18.3	5.1	34.8*	31.2*	89.9*	-50.6	+
Cc1cccnc1N(C(=O)Nc1ccccc1)C1=NCC(C)(C)S1	3.1	9.0	1.1	-0.1	86.4*	7.0	+
CC(C)(C)C1CCC(=NNc2ccc(S(N)(=O)=O)cc2[N+](=O)[O-])CC1 (stereo not drawn)	9.7	7.3	2.3	3.5	68.2*	16.2	+
FC(F)(F)c1ccc(-c2n[nH]c(=S)o2)nc1	-8.5	25.1	.	.	-9.6	1.6	.
CC(NC(=O)CC1CCCCC1)c1nc2cccnc2n1C(C)C (stereo not drawn)	.	.	.	.	-5.2	.	.
Cc1nc(NC(=O)c2ccco2)sc1C(=O)Nc1ccc(Br)cc1	4.7	13.5	2.5	1.1	-30.3	8.4	.

Source: PubChem BioAssay
